Test results published in ChEMBL document CHEMBL1629527, “In vitro antifungal activities of bis(alkylpyridinium)alkane compounds against pathogenic yeasts and molds” (Antimicrob Agents Chemother, 2010).

Legend:
[1] = test system: Cryptococcus gattii species complex; experiment: Antifungal activity against Cryptococcus gattii after 24 to 72 hrs by broth microdilution method; type: functional, Cryptococcus bacillisporus
How it was run: (§1)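 Broth microdilution MIC per CLSI M27-A3 (yeasts) or M38-A2 (molds). RPMI 1640 with L-glutamine, without bicarbonate, buffered to pH 7.0 with 0.165 M MOPS. Final test range for the compounds was 0.175–87.5 μM. Incubation at 35°C with visual reading at 24–72 h. MIC was the lowest concentration giving 100% inhibition versus the growth control (azoles 50% or 100%, by organism). Each isolate was run in duplicate in two independent experiments.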

Candida albicans [2] = experiment: Antifungal activity against Candida albicans after 48 to 72 hrs; type: functional
How it was run: (§2)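 MFC: after the MIC read, 30-μl aliquots from each well without visible growth were plated onto Sabouraud dextrose agar and incubated at 35°C. Reading was at 48–72 h for yeasts and up to 7 days for molds. MFC was the lowest concentration with no colonies.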

Candida tropicalis [3] = experiment: Antifungal activity against Candida tropicalis after 48 to 72 hrs; type: functional; how it was run: as §2
Candida parapsilosis [4] = experiment: Antifungal activity against Candida parapsilosis after 48 to 72 hrs; type: functional; how it was run: as §2
Candida dubliniensis [5] = experiment: Antifungal activity against Candida dubliniensis after 48 to 72 hrs; type: functional; how it was run: as §2
[6] = test system: Meyerozyma guilliermondii; experiment: Antifungal activity against Candida guilliermondii after 48 to 72 hrs; type: functional; how it was run: as §2
Clavispora lusitaniae [7] = experiment: Antifungal activity against Candida lusitaniae after 48 to 72 hrs; type: functional; how it was run: as §2
[8] = test system: Cryptococcus gattii species complex; experiment: Antifungal activity against Cryptococcus gattii after 48 to 72 hrs; type: functional, Cryptococcus bacillisporus; how it was run: as §2
[9] = Toxicity against human erythrocytes assessed as hemolysis; type: cell-based, Erythrocyte
Rhizopus arrhizus [10] = experiment: Antifungal activity against Rhizopus oryzae 05-203111 after 48 to 72 hrs; type: functional
How it was run: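 After the broth microdilution MIC read, suspension from every well without visible growth was plated onto Sabouraud dextrose agar and incubated at 35°C, up to 7 days for molds. MFC was taken as the lowest drug concentration with no colonies.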

Candida parapsilosis [11] = experiment: Antifungal activity against Candida parapsilosis after 24 to 72 hrs by broth microdilution method; type: functional; settings: Lodderomyces parapsilosis; how it was run: as §1
Pichia kudriavzevii [12] = experiment: Antifungal activity against Candida krusei after 24 to 72 hrs by broth microdilution method; type: functional; how it was run: as §1
Candida dubliniensis [13] = experiment: Antifungal activity against Candida dubliniensis after 24 to 72 hrs by broth microdilution method; type: functional; how it was run: as §1
[14] = test system: Meyerozyma guilliermondii; experiment: Antifungal activity against Candida guilliermondii after 24 to 72 hrs by broth microdilution method; type: functional; how it was run: as §1
Aspergillus flavus [15] = experiment: Antifungal activity against Aspergillus flavus ATCC 204304 after 48 to 72 hrs; type: functional; how it was run: as §2
Exophiala spinifera = experiment: Antifungal activity against Exophiala spinifera 03-200803 after 24 to 72 hrs by broth microdilution method; type: functional
How it was run: (§3)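 Mold isolates subcultured on potato dextrose agar, then tested by CLSI M38-A2 broth microdilution in RPMI 1640 (L-glutamine, no bicarbonate) buffered to pH 7.0 with 0.165 M MOPS. Compounds were dissolved in water and tested at a final 0.175–87.5 μM. Plates were incubated at 35°C. MIC was read visually as the lowest concentration giving 100% inhibition versus the growth control. Each isolate was run in duplicate in two independent experiments.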

Fusarium solani = experiment: Antifungal activity against Fusarium solani 04-203102 after 24 to 72 hrs by broth microdilution method; type: functional; how it was run: as §3
[16] = Antifungal activity against Paecilomyces lilacinus 05-200601 after 24 to 72 hrs by broth microdilution method; type: functional; settings: Purpureocillium lilacinum; how it was run: as §3
Rhizopus arrhizus [17] = experiment: Antifungal activity against Rhizopus oryzae 05-203111 after 24 to 72 hrs by broth microdilution method; type: functional; how it was run: as §3
Aspergillus fumigatus [18] = experiment: Antifungal activity against Aspergillus fumigatus 05-203114 after 24 to 72 hrs by broth microdilution method; type: functional; how it was run: as §1
Aspergillus flavus [19] = experiment: Antifungal activity against Aspergillus flavus ATCC 204304 after 24 to 72 hrs by broth microdilution method; type: functional; how it was run: as §1
Aspergillus flavus [20] = experiment: Antifungal activity against Aspergillus flavus 05-203758 after 24 to 72 hrs by broth microdilution method; type: functional; how it was run: as §1
Aspergillus terreus = experiment: Antifungal activity against Aspergillus terreus 05-202844 after 24 to 72 hrs by broth microdilution method; type: functional; how it was run: as §1
Scedosporium apiospermum = experiment: Antifungal activity against Scedosporium apiospermum 05-203100 after 24 to 72 hrs by broth microdilution method; type: functional; how it was run: as §3
[21] = test system: Cunninghamella bertholletiae; experiment: Antifungal activity against Cunninghamella bertholletiae 99-12187 after 24 to 72 hrs by broth microdilution method; type: functional; how it was run: as §1
Lichtheimia corymbifera = experiment: Antifungal activity against Absidia corymbifera 04-200170 after 24 to 72 hrs by broth microdilution method; type: functional; how it was run: as §1
Aspergillus fumigatus [22] = experiment: Antifungal activity against Aspergillus fumigatus ATCC 204305 after 24 to 72 hrs by broth microdilution method; type: functional; how it was run: as §1
[23] = test system: Cryptococcus gattii species complex; experiment: Antifungal activity against Cryptococcus gattii 05-200122 after 24 to 72 hrs by broth microdilution method; type: functional, Cryptococcus bacillisporus; how it was run: as §1
Cryptococcus neoformans = experiment: Antifungal activity against Cryptococcus neoformans ATCC 90112 after 24 to 72 hrs by broth microdilution method; type: functional; how it was run: as §1
Candida tropicalis [24] = experiment: Antifungal activity against Candida tropicalis 04-202361 after 24 to 72 hrs by broth microdilution method; type: functional; how it was run: as §1
Nakaseomyces glabratus = experiment: Antifungal activity against Candida glabrata 04-202345 after 24 to 72 hrs by broth microdilution method; type: functional; how it was run: as §1
Candida parapsilosis [25] = experiment: Antifungal activity against Candida parapsilosis 04-202398 after 24 to 72 hrs by broth microdilution method; type: functional; settings: Lodderomyces parapsilosis; how it was run: as §1
Pichia kudriavzevii [26] = experiment: Antifungal activity against Candida krusei 04-202328 after 24 to 72 hrs by broth microdilution method; type: functional; how it was run: as §1
Candida parapsilosis [27] = experiment: Antifungal activity against Candida parapsilosis ATCC 22019 after 24 to 72 hrs by broth microdilution method; type: functional; settings: Lodderomyces parapsilosis; how it was run: as §1
Pichia kudriavzevii [28] = experiment: Antifungal activity against Candida krusei ATCC 6258 after 24 to 72 hrs by broth microdilution method; type: functional; how it was run: as §1
Candida albicans [29] = experiment: Antifungal activity against Candida albicans ATCC 10231 after 24 to 72 hrs by broth microdilution method; type: functional; how it was run: as §1
Clavispora lusitaniae [30] = experiment: Antifungal activity against Candida lusitaniae after 24 to 72 hrs by broth microdilution method; type: functional; how it was run: as §1
[31] = Antifungal activity against Exophiala jeanselmei 03-200268 after 24 to 72 hrs by broth microdilution method; type: functional; how it was run: as §1

Compound: CCCCCc1cc[n+](CCCCCCCCCCCC[n+]2ccc(CCCCC)cc2)cc1.[Cl-].[Cl-]
- MIC [1]: 1.06 µg/mL
- MIC50 [1]: 0.75 µg/mL
- MIC90 [1]: 1.48 µg/mL
- MFC50 (Candida albicans [2]): 1.48 µg/mL
- MFC90 (Candida albicans [2]): 1.48 µg/mL
- MFC (Candida albicans [2]; Candida albicans): 0.75 µg/mL
- MFC50 (Candida tropicalis [3]): 0.75 µg/mL
- MFC90 (Candida tropicalis [3]): 0.75 µg/mL
- MFC (Candida tropicalis [3]; Candida tropicalis): 0.38 µg/mL
- MFC50 (Candida parapsilosis [4]): >47 µg/mL
- MFC90 (Candida parapsilosis [4]): >47 µg/mL
- MFC (Candida parapsilosis [4]; Lodderomyces parapsilosis): > 47 µg/mL
- MFC50 (Candida dubliniensis [5]): 0.75 µg/mL
- MFC90 (Candida dubliniensis [5]): 1.48 µg/mL
- MFC (Candida dubliniensis [5]; Candida dubliniensis): 0.75 µg/mL
- MFC50 [6]: 0.75 µg/mL
- MFC90 [6]: 0.75 µg/mL
- MFC ([6]; Meyerozyma guilliermondii): 0.38 µg/mL
- MFC50 (Clavispora lusitaniae [7]): 1.48 µg/mL
- MFC90 (Clavispora lusitaniae [7]): 1.48 µg/mL
- MFC (Clavispora lusitaniae [7]; Clavispora lusitaniae): 0.75 µg/mL
- MFC50 [8]: 1.48 µg/mL
- MFC90 [8]: 1.48 µg/mL
- MFC ([8]; Cryptococcus gattii species complex): 0.75 µg/mL
- HC50 [9]: > 129 µM
- IC50 [9]: > 48 µM
- MFC (Rhizopus arrhizus [10]): 5.9 µg/mL
- MIC (Candida parapsilosis [11]): > 47 µg/mL
- MIC50 (Candida parapsilosis [11]): > 47 µg/mL
- MIC90 (Candida parapsilosis [11]): > 47 µg/mL
- MIC (Pichia kudriavzevii [12]): 2.25 µg/mL
- MIC50 (Pichia kudriavzevii [12]): 2.96 µg/mL
- MIC90 (Pichia kudriavzevii [12]): 5.91 µg/mL
- MIC (Candida dubliniensis [13]): 0.805 µg/mL
- MIC50 (Candida dubliniensis [13]): 0.75 µg/mL
- MIC90 (Candida dubliniensis [13]): 0.75 µg/mL
- MIC [14]: 0.569 µg/mL
- MIC50 [14]: 0.38 µg/mL
- MIC90 [14]: 0.75 µg/mL
- MFC (Aspergillus flavus [15]): 47.3 µg/mL
- MIC (Exophiala spinifera): 0.37 µg/mL
- MIC (Fusarium solani): 47.3 µg/mL
- MIC [16]: > 47.3 µg/mL
- MIC (Rhizopus arrhizus [17]): 1.48 µg/mL
- MIC (Aspergillus fumigatus [18]): 47.3 µg/mL
- MIC (Aspergillus flavus [19]): 23.7 µg/mL
- MIC (Aspergillus flavus [20]): 47.3 µg/mL
- MIC (Aspergillus terreus): 5.9 µg/mL
- MIC (Scedosporium apiospermum): 2.96 µg/mL
- MIC [21]: 47.3 µg/mL
- MIC (Lichtheimia corymbifera): > 47.3 µg/mL
- MIC (Aspergillus fumigatus [22]): 47.3 µg/mL
- MIC [23]: 0.74 µg/mL
- MIC (Cryptococcus neoformans): 1.48 µg/mL
- MIC (Candida tropicalis [24]): 0.74 µg/mL
- MIC (Nakaseomyces glabratus): 1.48 µg/mL
- MIC (Candida parapsilosis [25]): 47.3 µg/mL
- MIC (Pichia kudriavzevii [26]): 11.8 µg/mL
- MIC (Candida parapsilosis [27]): 0.74 µg/mL
- MIC (Pichia kudriavzevii [28]): 5.9 µg/mL
- MIC (Candida albicans [29]): 1.48 µg/mL
- MIC (Clavispora lusitaniae [30]): 0.86 µg/mL
- MIC50 (Clavispora lusitaniae [30]): 0.75 µg/mL
- MIC90 (Clavispora lusitaniae [30]): 1.48 µg/mL
- MIC [31]: 1.48 µg/mL
